The test system of data set [1] is Plasmodium falciparum. Briefly: Antiplasmodial activity against chloroquine-susceptible Plasmodium falciparum 3D7 after 72 hrs by malaria SYBR Green I-based fluorescence assay. The data set is classed as functional, organism-based. The conditions noted are these: 3D7, 72 h. An outline of the steps:
(§1)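 Parasites kept continuously in O+ human erythrocytes with 10% human serum under 7% CO2/5% O2/88% N2. Test compounds from 100 mM DMSO stocks, serially diluted in culture medium, added in quadruplicate to asynchronous cultures at 0.2% parasitemia, 2% hematocrit. Incubated 72 h, 37 C. Lysis buffer with SYBR Green I added, 1 h 37 C dark. Fluorescence read at ex 497/em 520 nm. IC50 from nonlinear logistic dose-response regression.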

Data set [2] relates to Plasmodium falciparum. Briefly: Antiplasmodial activity against chloroquine-resistant Plasmodium falciparum Dd2 after 72 hrs by malaria SYBR Green I-based fluorescence assay. The data set is classed as functional, organism-based. Conditions: Dd2, 72 h. An outline of the steps: as §1
A short description of data set [3]: Cytotoxicity against african green monkey Vero cells at 6.17 uM after 72 hrs by MTT assay. The conditions noted are these: chlorocebus sabaeus, read-out: INH. The data set is classed as cell-based. A general note: Tetrazolium assays rely on reduction of a dye to a coloured formazan, in cell work by metabolically active cells.
Data set [4] in a line: Cytotoxicity against african green monkey Vero cells at 55.56 uM after 72 hrs by MTT assay. The data set is classed as cell-based. Conditions: chlorocebus sabaeus, read-out: INH.
Data set [5] is described as follows: Cytotoxicity against african green monkey Vero cells at 18.52 uM after 72 hrs by MTT assay. The data set is classed as cell-based. The conditions noted are these: chlorocebus sabaeus, read-out: INH.
Data set [6] is described as follows: Cytotoxicity against african green monkey Vero cells at 166.67 uM after 72 hrs by MTT assay. The data set is classed as cell-based. Conditions: chlorocebus sabaeus, read-out: INH.

This passage reports IC50 and cytotoxicity results from ChEMBL document CHEMBL1157804, “beta-Resorcylic acid lactones from a Paecilomyces fungus” (J Nat Prod, 2010).

As usually defined, the IC50 is the concentration at which inhibition is half-maximal.

Molecules are shown by their SMILES.

With `COc1cc(O)c2c(c1)/C=C/C[C@H](O)[C@H](O)[C@@H](O)/C=C/C[C@H](C)OC2=O` [ZEAENOL], the IC50 with Plasmodium falciparum [1] and with Plasmodium falciparum [2] was greater than 50 µM each time.
With `C[C@@H]1CC[C@H]2[C@@H](C)C(=O)O[C@@H]3O[C@@]4(C)CC[C@@H]1[C@]32OO4` [ARTEMISININ], the results for the IC50 in the data set with Plasmodium falciparum [1] and with Plasmodium falciparum [2] were 0.0125 µM and 0.0135 µM, respectively.
The matching figures for `COc1cc(O)c2c(c1)[C@@H]([C@H](O)C[C@H](O)[C@H](O)[C@@H](O)/C=C/C[C@H](C)O)OC2=O` [PAECILOMYCIN C]: greater than 50 µM and greater than 50 µM.
Regarding `COc1cc(O)c2c(c1)[C@@H](O)[C@H](C[C@H](O)[C@H](O)[C@@H](O)/C=C/C[C@H](C)O)OC2=O` [AIGIALOMYCIN F], the IC50 in the data set on Plasmodium falciparum [1] was 0.0109 µM; in the data set with Plasmodium falciparum [2], greater than 50 µM. Besides, the cytotoxicity at 72 h, 6.17 µM in data set [3] was 2.3%. For the same molecule, in data set [4], the cytotoxicity at 72 h, 55.56 µM was found to be 20.3%. The cytotoxicity at 72 h, 18.52 µM in data set [5] was 15.6%. Also, the cytotoxicity at 72 h, 166.67 µM in data set [6] was found to be 43.2%.
As for `COc1cc(O)c2c(c1)[C@@H]([C@H](O)C[C@H](O)[C@H](O)[C@H](O)/C=C/C[C@H](C)O)OC2=O` [PAECILOMYCIN D], the concentration for half-maximal inhibition (IC50) in the data set on Plasmodium falciparum [1] and with Plasmodium falciparum [2] was greater than 50 µM in each case.
`COc1cc(O)c2c(c1)[C@@H]1O[C@@H]1C[C@H](O)[C@H](O)[C@@H](O)/C=C/C[C@H](C)OC2=O` [AIGIALOMYCIN B]: the IC50 worked out at 0.65 µM in the data set with Plasmodium falciparum [1] and 13.5 µM in the data set with Plasmodium falciparum [2]. In addition, the cytotoxicity at 72 h, 6.17 µM in data set [3] came to 0%. In data set [4], the cytotoxicity at 72 h, 55.56 µM worked out at 2.3%. Also, in data set [5], the cytotoxicity at 72 h, 18.52 µM was 0%. Also, the cytotoxicity at 72 h, 166.67 µM in data set [6] came to 30.2%.
Take `COc1cc(O)c2c(c1)[C@@H]1O[C@H]([C@H](O)/C=C/C[C@H](C)OC2=O)[C@@H](O)C[C@H]1O` [PAECILOMYCIN B]: the IC50 is 3.8 µM with Plasmodium falciparum [1] and greater than 50 µM with Plasmodium falciparum [2]. For the same molecule, the cytotoxicity at 72 h, 6.17 µM in data set [3] turned out to be 0%. Further, the cytotoxicity at 72 h, 55.56 µM in data set [4] is 5.6%. In addition, the cytotoxicity at 72 h, 18.52 µM in data set [5] was 0%. In addition, the cytotoxicity at 72 h, 166.67 µM in data set [6] was found to be 46.3%.
As for `COc1cc(O)c2c(c1)/C=C/C[C@H](O)[C@H](O)[C@H](O)CCC[C@H](C)OC2=O` [PAECILOMYCIN F], the IC50 in the data set on Plasmodium falciparum [1] worked out at 1.1 µM; in the data set with Plasmodium falciparum [2], 1.7 µM. Moreover, in data set [3], the cytotoxicity at 72 h, 6.17 µM stood at 2.3%. In data set [4], the cytotoxicity at 72 h, 55.56 µM stood at 25.7%. In addition, the cytotoxicity at 72 h, 18.52 µM in data set [5] came to 10.4%. In data set [6], the cytotoxicity at 72 h, 166.67 µM was 58.5%.
For `COc1cc(O)c2c(c1)/C=C/C[C@H](O)[C@H](O)[C@@H](O)CCC[C@H](C)OC2=O` [PAECILOMYCIN E], the half-inhibitory concentration (IC50) turned out to be 0.02 µM with Plasmodium falciparum [1] and 8.8 µM in the data set with Plasmodium falciparum [2]. In addition, the cytotoxicity at 72 h, 6.17 µM in data set [3] turned out to be 0%. Also, the cytotoxicity at 72 h, 55.56 µM in data set [4] came out at 23.5%. In data set [5], the cytotoxicity at 72 h, 18.52 µM was 3.4%. Also, the cytotoxicity at 72 h, 166.67 µM in data set [6] amounted to 50.2%.
As to `C[C@H]1C/C=C/[C@@H](O)[C@@H](O)CC/C=C/c2cc(O)cc(O)c2C(=O)O1` [AIGIALOMYCIN D], the IC50 is 3.1 µM in the data set on Plasmodium falciparum [1] and 10.5 µM in the data set on Plasmodium falciparum [2]. In data set [3], the cytotoxicity at 72 h, 6.17 µM was 3.4%. The cytotoxicity at 72 h, 55.56 µM in data set [4] is 30.2%. Besides, in data set [5], the cytotoxicity at 72 h, 18.52 µM came to 12.5%. For the same molecule, in data set [6], the cytotoxicity at 72 h, 166.67 µM worked out at 56.3%.
For the molecule `COc1cc(O)c2c(c1)[C@@H]1O[C@@H]1C[C@H](O)[C@H](O)[C@H](O)/C=C/C[C@H](C)OC2=O` [PAECILOMYCIN A], the concentration for half-maximal inhibition (IC50) is 0.78 µM in the data set with Plasmodium falciparum [1] and greater than 50 µM in the data set with Plasmodium falciparum [2]. Also, the cytotoxicity at 72 h, 6.17 µM in data set [3] was found to be 0%. In addition, the cytotoxicity at 72 h, 55.56 µM in data set [4] was 0%. Besides, the cytotoxicity at 72 h, 18.52 µM in data set [5] was 0%. The cytotoxicity at 72 h, 166.67 µM in data set [6] worked out at 29.6%.
